TRPC4 inh = inhibitors of mouse TRPC4 channel. B-score at 10 µM. 0.39% of 300,000 active. HEK293 TRPC4beta/mu-opioid, DAMGO-evoked Fluo4 calcium flux; active compounds read low;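 active = B-score over 3 SD under the library average, no early fluorescence shift, positive overall ratio signal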
Target sequence (Q9QUQ5 whole entry, looked up): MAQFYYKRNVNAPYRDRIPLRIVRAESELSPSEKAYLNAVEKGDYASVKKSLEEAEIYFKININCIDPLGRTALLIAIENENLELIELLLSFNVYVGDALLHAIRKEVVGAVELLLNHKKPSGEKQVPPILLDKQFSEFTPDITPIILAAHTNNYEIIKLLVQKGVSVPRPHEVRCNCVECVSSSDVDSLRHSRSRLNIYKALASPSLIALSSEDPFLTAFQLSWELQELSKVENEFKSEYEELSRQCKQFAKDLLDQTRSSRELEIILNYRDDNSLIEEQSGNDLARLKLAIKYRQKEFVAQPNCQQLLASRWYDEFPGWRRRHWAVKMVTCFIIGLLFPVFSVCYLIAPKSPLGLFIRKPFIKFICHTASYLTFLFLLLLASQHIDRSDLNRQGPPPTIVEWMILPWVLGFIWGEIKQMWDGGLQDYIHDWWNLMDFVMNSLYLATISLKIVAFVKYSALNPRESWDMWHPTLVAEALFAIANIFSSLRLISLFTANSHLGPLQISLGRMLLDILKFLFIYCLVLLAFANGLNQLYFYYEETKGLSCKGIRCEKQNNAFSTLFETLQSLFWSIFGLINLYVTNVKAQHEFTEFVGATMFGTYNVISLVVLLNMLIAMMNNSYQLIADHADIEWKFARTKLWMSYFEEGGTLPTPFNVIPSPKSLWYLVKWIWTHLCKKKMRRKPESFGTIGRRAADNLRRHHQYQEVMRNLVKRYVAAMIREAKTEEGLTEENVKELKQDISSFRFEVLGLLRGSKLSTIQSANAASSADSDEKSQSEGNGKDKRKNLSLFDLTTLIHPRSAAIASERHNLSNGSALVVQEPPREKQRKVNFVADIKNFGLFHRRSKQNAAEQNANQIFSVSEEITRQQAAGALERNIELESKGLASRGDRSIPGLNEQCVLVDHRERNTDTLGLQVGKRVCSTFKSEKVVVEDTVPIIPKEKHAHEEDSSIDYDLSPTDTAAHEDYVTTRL
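Assay system – HEK293 line stably carrying TRPC4beta and mu-opioid receptor · Doses – single dose · Detection – Fluo4 calcium-dye fluorescence, kinetic read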
TRPC4 potent = allosterically enhances the mouse TRPC4 cation channel; Q9QUQ5; HEK293 TRPC4beta/mu-opioid, DAMGO EC20, Fluo-4 Ca2+ flux; active compounds read high; B-score at 10 µM; 0.42% of 310,000 active; AID 2227;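 active = B-score of calcium response area above 5 SD of library B-scores, with initial fluorescence ratio within 5 SD of library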;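 note: B-score of integrated fluorescence ratio over time as area under calcium response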
TRPC4 act = opens the mouse TRPC4 cation channel; Q9QUQ5; HEK293 TRPC4beta/mu-opioid, Fluo4 calcium fluorescence; active compounds read high; B-score at 10 µM; 0.49% of 310,000 active; AID 2237;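 active = B-score above 5 SD of library B-scores, and initial fluorescence ratio not above library mean plus 5 SD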;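 note: positive B-score marks a calcium rise read as TRPC4 activation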
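Test system: HEK293 cells stably co-expressing mouse TRPC4beta and mu-opioid receptor | Schedule: Fluo4 dye loading 45 min at room temperature, 110 s recording | Measured by: Kinetic Fluo4 calcium fluorescence, 5 s baseline at 1 Hz | Evaluation: B score of integrated ratio | Controls: Buffer (low) and maximal DAMGO (high)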
TRPC6 inh = mouse TRPC6 channel inhibition; Q61143; HEK293-TRPC6, membrane potential dye, ACh-evoked depolarization; active compounds read low; B-score at 10 µM; 1.1% of 310,000 active; AID 2553;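 active = B-score under library mean minus 3 SD, initial fluorescence not abnormally high, positive integrated signal ratio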;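 note: B-score derived from integrated fluorescence ratio over the kinetic read; more negative B-score means stronger inhibition of depolarization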
TRPC6 act = activates the mouse TRPC6 cation channel; HEK293-TRPC6 membrane potential dye fluorescence; active compounds read high; B-score at 10 µM; 0.13% of 310,000 active; AID 2550; Q61143;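 active = B-score of the integrated fluorescence ratio above library mean plus 3 SD, and starting fluorescence ratio within library mean plus 5 SD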;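 note: higher score means more depolarization so channel activation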
TRPC4 sel inh 2 = second selectivity test of TRPC6 inhibitors: effect on mouse TRPC4. 42% of 920 active. shares compounds with TRPC6 inh. inhibition, % at 10 µM. HEK293 TRPC4/MOR, membrane potential dye fluorescence; channel activated by saturating DAMGO dose;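 active = compounds whose fluorescence signal differed from control wells by over 3 SD, either direction, in both duplicate plates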
TRPC4 spec = selectivity of TRPC6 inhibitors: effect on mouse TRPC4; shares compounds with TRPC6 inh; activity change, negative = inhibition, % at 10 µM; AID 2777; HEK293 TRPC4/mu-opioid, membrane potential fluorescence; 61% of 920 active;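 active = rise or fall in signal beyond 3 SD of buffer-only wells in both replicate plates, either sign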;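 note: integrated kinetic ratio of fluorescence range over baseline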
HEK293 MPD ctr 2-1 = parental HEK293 nonspecific activity of TRPC6 inhibitors, second screen; signal change vs control, % at 10 µM; shares compounds with TRPC6 inh; 31% of 920 active; AID 2779; parental HEK293 membrane potential dye fluorescence; maximal acetylcholine challenge after compound addition;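 active = membrane potential signal moving either way by over 3 SD of the maximum-effect control, in both duplicate plates, meaning non-specific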
HEK293 MPD ctr-1 = parental HEK293 nonspecific activity of TRPC6 inhibitors | parental HEK293 membrane potential dye fluorescence | AID 2780 | 60% of 920 active | membrane potential signal change, % at 10 µM | shares compounds with TRPC6 inh;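 active = membrane potential signal shifting up or down by more than 3 SD of buffer-only wells, on both duplicate plates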
HEK293 MPD ctr-2 = checks TRPC6 modulator effects in parental HEK293 cells | membrane potential dye fluorescence | membrane potential signal change, % at 10 µM | shares compounds with TRPC6 inh | 51% of 2,400 active | AID 488924;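 active = membrane potential signal moves up or down beyond 5 SD from buffer-only wells, on both duplicate plates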
HEK293 MPD ctr 2-2 = parental HEK293 nonspecific activity of TRPC6 modulators, second screen. shares compounds with TRPC6 inh. membrane potential dye fluorescence; after compound, maximal acetylcholine stimulation. inhibition, % at 10 µM. 14% of 2,400 active;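 active = membrane potential signal drops by more than 5 SD from the mean control signal, in both duplicate plates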;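 note: plate controls were acetylcholine ECmax control wells for no effect and buffer only wells for full effect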
TRPC4/MOR mod = tests whether TRPC6 modulators also affect mouse TRPC4 | 69% of 2,400 active | shares compounds with TRPC6 inh | HEK293 TRPC4/mu-opioid, membrane potential fluorescence | percent change from control (negative = decrease, positive = increase), % at 10 µM;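 active = membrane potential signal moved up or down beyond 5 SD of buffer control wells, in both duplicate plates, actives on both sides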;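 note: plate controls were assay buffer wells for no effect and DAMGO maximal-effect wells for full effect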
TRPC4 ctr inh 2 = second check of whether TRPC6 modulators also affect mouse TRPC4. shares compounds with TRPC6 inh. HEK293 TRPC4/mu-opioid, membrane potential dye fluorescence; stimulated with maximal-effect DAMGO. inhibition, % at 10 µM. 55% of 2,400 active;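 active = drop in membrane potential signal beyond 5 SD of the control wells in both duplicate plates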;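 note: TRPC4 counter screen for TRPC6 hits run under conditions tuned for TRPC6 not TRPC4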
TRPC6 inh conf = mouse TRPC6 inhibitor confirmation | shares compounds with TRPC6 inh | HEK293-TRPC6, membrane potential dye, ACh-evoked depolarization | inhibition, % at 10 µM | 43% of 3,300 active | AID 488960;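 active = fluorescence ratio falls more than 5 SD below the full-stimulation control mean, in both duplicate runs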;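 note: integrated fluorescence ratio of peak minus minimum over baseline after agonist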
TRPC6 act conf = mouse TRPC6 activator confirmation; shares compounds with TRPC6 inh; HEK293-TRPC6 membrane potential dye fluorescence, FDSS; activation, % at 10 µM; 11% of 2,800 active;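 active = ratio signal rise beyond 5 SD above unstimulated control wells' mean, seen in both duplicate runs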;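 note: plate controls were buffer EC0 wells for no effect and acetylcholine ECmax response for full effect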
* = called active by the depositor; i = inactive; . = not tested or not shown. Rows were chosen to be rich in hits. Some 2.3% of all compounds tested hit in one or more screens of this group.

SMILES | TRPC4 inh | TRPC4 potent | TRPC4 act | TRPC6 inh | TRPC6 act | TRPC6 inh conf | TRPC6 act conf | others
CCCCn1c(N)c(C(=O)NCCN2CCOCC2)c2nc3ccccc3nc21 | i | i | i | i | i | . | .
CC1C(c2cccs2)=[N+]([O-])C(C)(C(=O)c2ccc(F)cc2)N1O (stereo not given) | i | i | i | i | i | . | .
Cc1ccc(-c2cc(-c3ccccc3)cc(-c3ccccc3)[n+]2-c2ccccc2)cc1 | i | 33* | i | -9.6* | i | 96%* | i | TRPC4 sel inh 2=54%*;TRPC4 spec=14%*;HEK293 MPD ctr 2-1=i;HEK293 MPD ctr-1=8.2%*
COc1cc(OC)c(OC)cc1CNC(C)C(O)c1ccccc1 (stereo not given) | i | i | i | i | i | . | .
Cc1[nH]n(-c2ccccc2)c(=O)c1C(c1ccc([N+](=O)[O-])cc1)c1c(C)[nH]n(-c2ccccc2)c1=O | i | i | i | -5.9* | i | 42%* | i | HEK293 MPD ctr-2=i;HEK293 MPD ctr 2-2=i;TRPC4/MOR mod=i;TRPC4 ctr inh 2=38%*
N#Cc1cc(F)c(N2CCNCC2)cc1Cl | i | i | i | i | i | . | .
CCN1CCN(c2ncnc3ccc(Br)cc23)CC1 | i | i | i | -7.6* | i | i | i | TRPC4 sel inh 2=i;TRPC4 spec=i;HEK293 MPD ctr 2-1=i;HEK293 MPD ctr-1=-192%*
OCC[n+]1c2ccccc2nc2ccc(N3CCOCC3)cc21 | i | i | i | -10* | i | 82%* | i | HEK293 MPD ctr-2=-274%*;HEK293 MPD ctr 2-2=104%*;TRPC4/MOR mod=-47%*;TRPC4 ctr inh 2=72%*
CCCC(CCC)C(=O)OC[N+](C)(C)CCOC(=O)C(O)(c1ccccc1)C1CCCC1 (stereo not given) | i | i | i | -11* | i | 92%* | i | TRPC4 sel inh 2=i;TRPC4 spec=i;HEK293 MPD ctr 2-1=-29%*;HEK293 MPD ctr-1=i
COc1ccc(-n2c(O)c(C=Nc3c(C)n(C)n(-c4ccccc4)c3=O)c(=O)[nH]c2=O)cc1 | i | i | i | i | i | . | .
CCCCCSc1cc(OC)c(CCN(C)C)cc1OC | i | i | i | -5.3* | i | 50%* | i | HEK293 MPD ctr-2=i;HEK293 MPD ctr 2-2=i;TRPC4/MOR mod=i;TRPC4 ctr inh 2=52%*
c1ccc2c(N3CCNCC3)cccc2c1 | i | i | i | i | i | . | .
CN1C(=O)N(C)C(=O)C2(Cc3cc([N+](=O)[O-])ccc3N(C)C2c2ccccc2)C1=O (stereo not given) | i | i | i | i | i | . | .
Clc1cccc(N2CCNCC2)c1Cl | i | i | i | -9* | i | 55%* | i | TRPC4 sel inh 2=72%*;TRPC4 spec=-0.4%*;HEK293 MPD ctr 2-1=i;HEK293 MPD ctr-1=1.9%*
COc1cc2c(cc1OC)CC[N+](C)=C2 | i | i | i | i | i | . | .
O=S(=O)(F)c1ccc2nc(-c3cccc(Sc4ccccc4)c3)cc(Cl)c2c1 | i | i | i | i | i | . | .
O=C1NC(=O)C2(Cc3cc([N+](=O)[O-])ccc3N3CCN(C(=O)c4ccccc4)CC32)C(=O)N1 (stereo not given) | i | i | i | i | i | . | .
Cc1ccc(-c2cc(-c3ccc(C)cc3)[n+](-c3ccccc3)c(-c3ccc(C)cc3)c2)cc1 | i | i | 82* | -8.7* | i | 101%* | i | TRPC4 sel inh 2=41%*;TRPC4 spec=3.5%*;HEK293 MPD ctr 2-1=i;HEK293 MPD ctr-1=6.0%*
